According to ChEMBL document CHEMBL4049426, “Identification of the Clinical Candidate (R)-(1-(4-Fluorophenyl)-6-((1-methyl-1H-pyrazol-4-yl)sulfonyl)-4,4a,5,6,7,8-hexahydro-1H-pyrazolo[3,4-g]isoquinolin-4a-yl)(4-(trifluoromethyl)pyridin-2-yl)methanone (CORT125134): A Selective Glucocorticoid Receptor (GR) Antagonist” (J Med Chem, 2017):

What was measured:
Cytochrome P450 3A5 = Cytochrome P450 3A5 (Homo sapiens, UniProt P20815); assay: Time-dependent inhibition of CYP3A5 (unknown origin); type: ADME
Cytochrome P450 2D6 = Cytochrome P450 2D6 (Homo sapiens, UniProt P10635); assay: Inhibition of CYP2D6 (unknown origin); type: ADME
[1] = Cmax in monkey plasma at 20 mg/kg, po measured up to 24 hrs by LC/MS analysis; type: ADME, organism-based, Macaca mulatta; design: dose 20 mg/kg, route oral; details: rhesus monkey
Procedure, shortened: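 Monkey i.v./p.o. study: oral 20mg/kg in 10% DMSO, 0.1% Tween 80, 0.5% hydroxypropylmethylcellulose in water; i.v. dose 1mg/kg.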

[2] = Oral bioavailability in Sprague-Dawley CD-1 rat plasma at 5 mg/kg administered through gavage measured up to 24 hrs by LC/MS analysis; type: ADME, organism-based
Procedure, shortened: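 Jugular-catheterized male Sprague Dawley CD-1 rats (220-250g). Oral arm: five rats, 5mg/kg gavage, 1mg/mL in DMSO:0.5% methylcellulose 10:90, 5mL/kg, sampled pre-dose and 0.25-24 h. i.v. arm: three rats, 1mg/kg, 0.5mg/mL in DMSO:PEG400:propylene glycol 10:45:45, sampled pre-dose and 0.08-24 h. Plasma by LC/MS.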

Cytochrome P450 3A4 = Cytochrome P450 3A4 (Homo sapiens, UniProt P08684); assay: Time-dependent inhibition of CYP3A4 (unknown origin); type: ADME
[3] = biological target: T1, Glucocorticoid receptor (Homo sapiens) (UniProt P04150); assay: Agonist activity at glucocorticoid receptor in human HepG2 cells assessed as induction of tyrosine amino transferase activity measured after 20 hrs; type: cell-based; details: in the assay text read “primary hepatocytes” for “HepG2 cells”
T1 sequence (whole entry): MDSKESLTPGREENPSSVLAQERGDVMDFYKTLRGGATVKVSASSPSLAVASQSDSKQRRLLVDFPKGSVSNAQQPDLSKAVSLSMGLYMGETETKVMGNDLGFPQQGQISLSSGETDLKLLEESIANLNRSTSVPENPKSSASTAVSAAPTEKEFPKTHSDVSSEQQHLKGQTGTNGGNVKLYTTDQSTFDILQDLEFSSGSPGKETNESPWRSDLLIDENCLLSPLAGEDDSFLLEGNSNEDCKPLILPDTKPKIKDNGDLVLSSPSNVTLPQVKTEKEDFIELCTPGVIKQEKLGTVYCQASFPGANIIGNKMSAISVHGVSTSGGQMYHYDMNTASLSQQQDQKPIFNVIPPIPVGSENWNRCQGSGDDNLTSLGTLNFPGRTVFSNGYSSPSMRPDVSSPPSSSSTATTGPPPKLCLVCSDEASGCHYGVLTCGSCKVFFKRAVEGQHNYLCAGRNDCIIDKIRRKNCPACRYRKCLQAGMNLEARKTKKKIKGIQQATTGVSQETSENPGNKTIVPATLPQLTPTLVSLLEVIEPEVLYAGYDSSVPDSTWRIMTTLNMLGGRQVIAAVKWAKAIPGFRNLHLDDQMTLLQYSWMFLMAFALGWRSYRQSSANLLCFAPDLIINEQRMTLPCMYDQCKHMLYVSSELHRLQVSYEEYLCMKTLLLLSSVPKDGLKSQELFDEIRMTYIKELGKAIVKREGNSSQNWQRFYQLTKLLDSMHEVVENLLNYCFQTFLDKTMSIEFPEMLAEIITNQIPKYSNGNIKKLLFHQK
Procedure, shortened: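 HepG2 cells in charcoal-stripped FBS RPMI, 25,000 cells/well, 24 h; assay media with 10 µM forskolin. 30 min pre-incubation in 0.1% DMSO, then compound (8-point half-log, 10 µM to 0.003 µM final) for 20 h at 37°C. TAT in lysate with tyrosine, alpha-ketoglutarate and pyridoxal phosphate, 2 h at 37°C, KOH stop, A340. EC50 from 4-parameter fit of % activation of basal TAT.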

Sequence of Cytochrome P450 3A5 (P20815 whole entry): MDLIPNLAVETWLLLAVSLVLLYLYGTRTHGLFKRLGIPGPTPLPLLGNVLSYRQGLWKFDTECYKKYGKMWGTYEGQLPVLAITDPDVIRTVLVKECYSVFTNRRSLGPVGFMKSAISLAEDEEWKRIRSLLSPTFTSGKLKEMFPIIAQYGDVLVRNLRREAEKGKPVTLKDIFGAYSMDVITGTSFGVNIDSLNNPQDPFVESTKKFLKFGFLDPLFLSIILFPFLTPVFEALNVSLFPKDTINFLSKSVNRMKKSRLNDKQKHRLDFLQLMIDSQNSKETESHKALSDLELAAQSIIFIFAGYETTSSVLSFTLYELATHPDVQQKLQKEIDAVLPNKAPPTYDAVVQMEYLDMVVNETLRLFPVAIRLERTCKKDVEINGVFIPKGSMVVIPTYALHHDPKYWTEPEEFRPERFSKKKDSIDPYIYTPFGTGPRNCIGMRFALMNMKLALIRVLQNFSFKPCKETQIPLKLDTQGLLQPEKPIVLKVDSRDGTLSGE
Sequence of Cytochrome P450 3A4 (P08684 whole entry): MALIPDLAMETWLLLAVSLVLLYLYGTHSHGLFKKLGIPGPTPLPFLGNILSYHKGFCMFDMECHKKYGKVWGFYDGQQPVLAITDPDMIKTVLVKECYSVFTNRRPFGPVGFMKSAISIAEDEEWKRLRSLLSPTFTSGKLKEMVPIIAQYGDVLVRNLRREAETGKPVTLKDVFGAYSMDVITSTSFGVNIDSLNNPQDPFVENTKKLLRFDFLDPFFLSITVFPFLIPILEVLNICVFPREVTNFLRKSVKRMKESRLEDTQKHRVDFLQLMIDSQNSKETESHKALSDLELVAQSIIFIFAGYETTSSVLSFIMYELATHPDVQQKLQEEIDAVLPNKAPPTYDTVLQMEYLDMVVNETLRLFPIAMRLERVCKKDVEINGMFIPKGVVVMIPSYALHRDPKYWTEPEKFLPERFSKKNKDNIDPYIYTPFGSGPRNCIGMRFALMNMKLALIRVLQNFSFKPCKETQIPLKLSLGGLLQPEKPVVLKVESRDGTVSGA
Sequence of Cytochrome P450 2D6 (P10635 whole entry): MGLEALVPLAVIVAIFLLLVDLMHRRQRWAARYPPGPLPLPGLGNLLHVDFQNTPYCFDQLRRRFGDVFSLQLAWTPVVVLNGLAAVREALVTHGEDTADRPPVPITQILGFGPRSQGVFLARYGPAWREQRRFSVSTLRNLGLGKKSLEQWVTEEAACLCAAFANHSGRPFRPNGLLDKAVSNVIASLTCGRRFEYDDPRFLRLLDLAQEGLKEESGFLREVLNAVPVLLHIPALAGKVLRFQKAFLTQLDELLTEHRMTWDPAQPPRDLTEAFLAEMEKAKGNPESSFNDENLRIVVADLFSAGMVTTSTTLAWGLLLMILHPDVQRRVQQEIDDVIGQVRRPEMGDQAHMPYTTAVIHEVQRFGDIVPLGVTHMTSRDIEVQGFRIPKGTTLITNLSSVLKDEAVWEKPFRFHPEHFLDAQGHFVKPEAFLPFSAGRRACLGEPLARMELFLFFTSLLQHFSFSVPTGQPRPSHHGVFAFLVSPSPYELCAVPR

Cn1cc(S(=O)(=O)N2CCC3=Cc4c(cnn4-c4ccc(F)cc4)C[C@]3(C(=O)c3cc(C(F)(F)F)ccn3)C2)cn1 [RELACORILANT]
TDI (Cytochrome P450 3A5): Not Active
IC50 (Cytochrome P450 2D6): 9 µM
Cmax [1]: 1140 ng/mL
bioavailability [2]: 89%
TDI (Cytochrome P450 3A4): Not Active
Emax [3]: 0%
